A selection: hits, their analogues and other compounds. The true share with any hit is near 3.5%.
RGS4 inh = human RGS4 inhibition; P49798; HEK293 M3R/RGS4 inducible, Fluo-4 calcium flux; hits give high values; triggered by carbachol at its EC20; B-score at 10 µM; actives 0.45% (n = 310,000); AID 463165;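 active = B-score, a plate-corrected calcium signal, over three deviations above library mean, with baseline fluorescence within five deviations of library mean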;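 also: RGS4 expression induced by doxycycline in cells with stable M3 receptor; B-score is computed from the integrated fluorescence ratio over baseline after carbachol; higher B-score means a larger calcium signal and so more RGS4 inhibition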
Target sequence (P49798 whole entry, looked up): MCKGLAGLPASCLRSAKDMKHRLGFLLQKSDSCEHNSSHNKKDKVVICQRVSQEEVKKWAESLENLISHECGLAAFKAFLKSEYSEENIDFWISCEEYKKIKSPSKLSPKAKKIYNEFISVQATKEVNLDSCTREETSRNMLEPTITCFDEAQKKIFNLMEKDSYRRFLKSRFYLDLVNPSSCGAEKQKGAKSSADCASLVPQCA
MrgX1 antagonist = human MrgX1 receptor antagonism, primary screen; Q96LB2; MRGX1-HEK293 calcium flux, Fluo-4, BAM8-22 antagonism; hits give low values; B-score at 10 µM; actives 1.3% (n = 310,000); AID 588676;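 active = calcium-response B-score plate-corrected more than 3 library SD below zero, starting fluorescence within 5 deviations, no agonist response on first addition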;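 also: peak minus trough fluorescence over baseline after final BAM8-22 challenge near maximal dose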
Target sequence (Q96LB2 whole entry, looked up): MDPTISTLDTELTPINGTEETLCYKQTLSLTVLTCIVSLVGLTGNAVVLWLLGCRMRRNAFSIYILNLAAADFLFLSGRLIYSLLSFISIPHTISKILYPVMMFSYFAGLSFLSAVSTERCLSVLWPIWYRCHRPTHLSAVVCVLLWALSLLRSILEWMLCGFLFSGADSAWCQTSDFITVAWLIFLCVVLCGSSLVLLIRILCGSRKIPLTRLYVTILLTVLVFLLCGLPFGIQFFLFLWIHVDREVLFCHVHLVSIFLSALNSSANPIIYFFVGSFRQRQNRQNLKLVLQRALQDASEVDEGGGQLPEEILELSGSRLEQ
MrgX1 agonist = agonists of human MrgX1 receptor; Q96LB2; MrgX1-HEK293 cells, Fluo-4 calcium fluorescence, agonist mode; hits give high values; B-score at 10 µM; AID 588627; actives 0.44% (n = 310,000);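 active = calcium response B-score plate-corrected fluorescence ratio at least 3 library SD, with starting fluorescence B-score inside 5 SD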
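Test system: HEK293 cells stably expressing human MrgX1 receptor; Input: fifteen thousand cells per well; Dosing: compound delivered in addition one of three; Schedule: overnight seeding, then 1 h dark dye loading; Technique: Fluo-4 NW calcium fluorescence; Measure: B-scored fluorescence response ratio; Controls: positive and negative controls per plate.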
MrgX1 allo act = allosterically activates human MrgX1 receptor signaling; Q96LB2; MrgX1-HEK293, Fluo-4 calcium flux, FDSS; hits give high values; B-score at 10 µM; actives 0.63% (n = 310,000); AID 588675;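 active = plate-corrected calcium response at least 3 library SD above typical, normal starting fluorescence, not activating the receptor alone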;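 also: compound read alongside a low EC10 to EC30 dose of BAM8-22 agonist; peak minus trough fluorescence over baseline measured at the second addition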
RGS4 act = RGS4 potentiation or activation; HEK293 M3R/inducible RGS4, carbachol calcium flux Fluo4; hits give low values; B-score at 10 µM; actives 0.92% (n = 310,000); AID 463111;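 active = B-score of the integrated calcium signal more than 4 SD below the library mean, with starting fluorescence not abnormally high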;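 also: negative B-score means reduced calcium response which marks RGS4 activation or potentiation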
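System: HEK293 FlpIn-TREx cells, stable M3R, doxycycline-inducible RGS4. Timing: overnight RGS4 induction, 30 min dye load 37 °C, 20 min compound RT. Also added: carbachol, ECmax concentration. Measured by: Fluo4 fluorescence kinetic imaging of calcium. Evaluation: integrated calcium ratio converted to B score.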
RGS4 inh valid = validation of RGS4 inhibitors; shares compounds with RGS4 inh; HEK293 M3R/RGS4, carbachol calcium Fluo-4 fluorescence; carbachol added at its EC20; 0 = buffer wells, 100 = carbachol control; calcium response, % at 10 µM; actives 65% (n = 1,700);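 active = duplicate-averaged calcium response above the buffer-only control mean plus 5 SD of those controls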;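 also: integrated fluorescence ratio F max minus min over baseline F0; higher response in RGS4-induced cells means RGS4 inhibition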
M3R Ca ctr = counter-screen for RGS4 inhibitors: effect in non-induced cells; shares compounds with RGS4 inh; HEK293 M3R non-induced, carbachol calcium Fluo-4; submaximal (EC20) carbachol stimulus; buffer wells 0%, carbachol control wells 100%; activity (percent), % at 10 µM; actives 20% (n = 1,900); call rule not given here;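 also: RGS4 induction absent so cells express M3R without RGS4; higher means more calcium signal and flags a non-specific hit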
M3R basal Ca ctr = signal in non-induced cells without carbachol, RGS4 inhibitor counter-screen; shares compounds with RGS4 inh; HEK293 M3R/RGS4 non-induced, Fluo-4 calcium, no carbachol; normalised: buffer wells 0%, carbachol wells 100%; calcium response (agonist-mode artifact), % at 10 µM; actives 22% (n = 1,900);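 active = duplicate-averaged calcium rise in uninduced cells above buffer wells' mean plus 5 SD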
Numbers without * were called inactive.

Results for Cc1ccc(S(=O)(=O)N2CCC(=O)N(C(COCc3cccc(C)c3)Cc3ccccc3)CC2)cc1 (centres undefined) ?
RGS4 inh: inactive; MrgX1 antagonist: inactive; MrgX1 agonist: inactive; MrgX1 allo act: inactive; RGS4 act: inactive

What do the screens show for `COc1ccc(N2C(=O)CC(Sc3ncn[nH]3)C2=O)c(OC)c1` (centres undefined)?
RGS4 inh: 12*; MrgX1 antagonist: inactive; MrgX1 agonist: inactive; MrgX1 allo act: inactive; RGS4 act: inactive; RGS4 inh valid: 22%*; M3R Ca ctr: inactive; M3R basal Ca ctr: inactive

How did Cc1ccc(C(=O)NC(C#N)=C(Cl)Cl)cc1 do in these assays?
RGS4 inh: 9.8*; RGS4 act: inactive; RGS4 inh valid: 21%*; M3R Ca ctr: inactive; M3R basal Ca ctr: inactive

What do the screens show for `COc1ccc(/C=C\C(=O)c2c(O)ccc3c(C)cc(=O)oc23)cc1`?
RGS4 inh: inactive; MrgX1 antagonist: inactive; MrgX1 agonist: inactive; MrgX1 allo act: inactive; RGS4 act: inactive; M3R Ca ctr: inactive; M3R basal Ca ctr: inactive

How did N#Cc1c(-c2ccc(F)cc2)cc(-c2cccnc2)nc1N do in these assays?
RGS4 inh: inactive; MrgX1 antagonist: inactive; MrgX1 agonist: inactive; MrgX1 allo act: inactive; RGS4 act: inactive

What do the screens show for `CCc1noc(C)c1C(=O)N1CCCC(N2CCN(c3ccccc3F)CC2)C1` (centres undefined)?
RGS4 inh: inactive; MrgX1 antagonist: inactive; MrgX1 agonist: inactive; MrgX1 allo act: inactive; RGS4 act: inactive

Results for CCOC(=O)C1CCN(Cc2nc3ccccc3c(=O)n2-c2ccc(F)cc2)CC1 ?
RGS4 inh: 5.4*; MrgX1 antagonist: inactive; MrgX1 agonist: inactive; MrgX1 allo act: inactive; RGS4 act: inactive; RGS4 inh valid: inactive; M3R Ca ctr: inactive; M3R basal Ca ctr: inactive

What do the screens show for `COc1ccc(-c2noc(CN(C)Cc3ccc(C)o3)n2)cc1`?
RGS4 inh: inactive; MrgX1 antagonist: inactive; MrgX1 agonist: inactive; MrgX1 allo act: inactive; RGS4 act: inactive

What do the screens show for `CCC(=O)NC(=S)NNC(=O)c1ccc(OC)cc1`?
RGS4 inh: inactive; MrgX1 antagonist: inactive; MrgX1 agonist: inactive; MrgX1 allo act: inactive; RGS4 act: inactive

What do the screens show for `Cn1cccc1CNC(=S)Nc1ccccc1F`?
RGS4 inh: inactive; MrgX1 antagonist: inactive; MrgX1 agonist: inactive; MrgX1 allo act: inactive; RGS4 act: inactive

Results for COc1cc(OC)cc(-c2cc(N)n(S(=O)(=O)c3cccc4nsnc34)n2)c1 ?
RGS4 inh: 4.8*; MrgX1 antagonist: inactive; MrgX1 agonist: inactive; MrgX1 allo act: inactive; RGS4 act: inactive; RGS4 inh valid: 8.0%*; M3R Ca ctr: inactive; M3R basal Ca ctr: inactive

Results for CCC1CCCCN1C(=S)NC(=O)c1cccc([N+](=O)[O-])c1 (centres undefined) ?
RGS4 inh: inactive; MrgX1 antagonist: inactive; MrgX1 agonist: inactive; MrgX1 allo act: inactive; RGS4 act: inactive

What do the screens show for `Cc1ccc(-c2cc(-c3ccccc3)nc(N)c2C#N)o1`?
RGS4 inh: inactive; MrgX1 antagonist: inactive; MrgX1 agonist: inactive; MrgX1 allo act: inactive; RGS4 act: inactive; RGS4 inh valid: inactive; M3R Ca ctr: inactive; M3R basal Ca ctr: inactive

Results for CCCNC(=O)c1nnsc1S(=O)c1ccc(Cl)cc1 (centres undefined) ?
RGS4 inh: 7.2*; RGS4 act: inactive; RGS4 inh valid: 12%*; M3R Ca ctr: inactive; M3R basal Ca ctr: 22%*

Results for CCC(=O)OCCNc1cc(Sc2nccn2C)c2nonc2c1[N+](=O)[O-] ?
RGS4 inh: inactive; MrgX1 antagonist: inactive; MrgX1 agonist: inactive; MrgX1 allo act: inactive; RGS4 act: inactive; M3R Ca ctr: inactive; M3R basal Ca ctr: inactive

What do the screens show for `Cc1csc(NC(=O)COCC(=O)O)c1-c1nc2ccccc2s1`?
RGS4 inh: 6.8*; MrgX1 antagonist: inactive; MrgX1 agonist: inactive; MrgX1 allo act: inactive; RGS4 act: inactive; RGS4 inh valid: 22%*; M3R Ca ctr: inactive; M3R basal Ca ctr: inactive

How did COc1ccccc1CN(Cc1cc2cc(C)ccc2[nH]c1=O)Cc1nnnn1Cc1ccco1 do in these assays?
RGS4 inh: inactive; MrgX1 antagonist: inactive; MrgX1 agonist: inactive; MrgX1 allo act: inactive; RGS4 act: inactive; M3R Ca ctr: inactive; M3R basal Ca ctr: inactive

Results for CCN(C(=O)c1ccc(S(=O)(=O)N2CCCC2)cc1)C1CCS(=O)(=O)C1 (centres undefined) ?
RGS4 inh: inactive; MrgX1 antagonist: inactive; MrgX1 agonist: inactive; MrgX1 allo act: inactive; RGS4 act: inactive

What do the screens show for `OCC1OC(n2cnc3c(NC4CCCC4)ncnc32)C(O)C1O` (centres undefined)?
RGS4 inh: 4.7*; MrgX1 antagonist: inactive; MrgX1 agonist: inactive; MrgX1 allo act: inactive; RGS4 act: inactive; RGS4 inh valid: 41%*; M3R Ca ctr: inactive; M3R basal Ca ctr: 312%*

Results for CSc1ccc(C(=O)N2CCC(CCC(=O)NCc3ccc(F)cc3)CC2)cc1 ?
RGS4 inh: inactive; RGS4 act: inactive

Results for Cc1ccc(NC(=O)c2ccc3c(c2)S(=O)(=O)c2ccccc2C3=O)cc1S(=O)(=O)N1CCOCC1 ?
RGS4 inh: inactive; MrgX1 antagonist: inactive; MrgX1 agonist: inactive; MrgX1 allo act: inactive; RGS4 act: inactive

What do the screens show for `CC(=O)/C(=N/Nc1ccccc1)N1CCOCC1`?
RGS4 inh: inactive; MrgX1 antagonist: inactive; MrgX1 agonist: inactive; MrgX1 allo act: inactive; RGS4 act: inactive; RGS4 inh valid: inactive; M3R Ca ctr: inactive; M3R basal Ca ctr: inactive

What do the screens show for `Cc1cc(C)n(-c2cc(C(C)(C)C)nc3c(-c4ccccc4)cnn23)n1`?
RGS4 inh: inactive; MrgX1 antagonist: inactive; MrgX1 agonist: inactive; MrgX1 allo act: inactive; RGS4 act: inactive; M3R Ca ctr: 32%*; M3R basal Ca ctr: inactive

What do the screens show for `Cc1ccc(S(=O)(=O)NC(C)(C)C)cc1C(=O)OCC(=O)N1CCCC1=O`?
RGS4 inh: inactive; MrgX1 antagonist: inactive; MrgX1 agonist: inactive; MrgX1 allo act: inactive; RGS4 act: inactive
